Data set [1] concerns the target PSMA (Homo sapiens, UniProt Q04609). Nature of the data set: PSMA inhibition assay. In kind it is biochemical. The essentials: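 LNCaP cell extract as enzyme source, incubated with the inhibitor at various amounts plus 4 μM NAAG for 120 min. Glutamate released was detected with Amplex Red glutamic acid working solution over 60 min, fluorescence ex 530/em 560 nm. […] Triplicate; known PSMA inhibitor as positive control.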

Data set [2] concerns PC-3 PIP and PC-3 flu xenografts. To be noted: SCID mice.
Data set [3] deals with PSMA+ PC-3 PIP xenografts. The note with it: cited from earlier work.
For data set [4] the following is noted: Phase II trial, 3 months after treatment; cited from earlier work.

The structures appear in SMILES notation. Several values for one entry are separate records, joined by “and”; a condition that tells them apart may be missing. Identical values can stand only once. Like-named read-outs stand apart in the source and are kept apart here.

PSMA, sequence (Q04609 whole entry): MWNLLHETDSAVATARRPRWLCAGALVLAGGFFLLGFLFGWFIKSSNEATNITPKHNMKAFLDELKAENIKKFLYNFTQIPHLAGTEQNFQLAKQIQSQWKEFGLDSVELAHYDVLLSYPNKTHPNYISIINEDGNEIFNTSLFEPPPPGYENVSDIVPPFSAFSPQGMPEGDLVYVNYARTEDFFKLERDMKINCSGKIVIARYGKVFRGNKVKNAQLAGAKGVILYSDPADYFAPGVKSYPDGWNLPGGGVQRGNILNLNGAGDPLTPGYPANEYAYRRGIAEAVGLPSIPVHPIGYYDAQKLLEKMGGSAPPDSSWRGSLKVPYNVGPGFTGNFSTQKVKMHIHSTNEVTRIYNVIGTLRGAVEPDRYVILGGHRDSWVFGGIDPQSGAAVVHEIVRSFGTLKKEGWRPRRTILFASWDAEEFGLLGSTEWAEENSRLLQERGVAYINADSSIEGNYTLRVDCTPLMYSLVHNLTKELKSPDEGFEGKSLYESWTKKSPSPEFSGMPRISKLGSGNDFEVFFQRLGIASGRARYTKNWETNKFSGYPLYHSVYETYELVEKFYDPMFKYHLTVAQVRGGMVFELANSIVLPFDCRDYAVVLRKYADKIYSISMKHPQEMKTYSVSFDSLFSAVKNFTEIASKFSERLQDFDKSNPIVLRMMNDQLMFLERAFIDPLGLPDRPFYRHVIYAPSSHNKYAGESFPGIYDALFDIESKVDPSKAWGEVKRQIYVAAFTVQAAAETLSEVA

For `O=C(O)CC[C@H](NC(=O)N[C@@H](CCC(=O)NCCc1ccc(I)cc1)C(=O)O)C(=O)O` [HS-549, (((S)-1-Carboxy-4-((4-iodophenethyl)amino)-4-oxobutyl)carbamoyl)-L-glutamic acid], in data set [1], the midpoint of inhibition, the IC50, lay at 0.43 nM and the Ki was determined as 0.09 nM.

Take `O=C(O)CC[C@H](NC(=O)N[C@@H](CCC(=O)NCCc1ccc([131I])cc1)C(=O)O)C(=O)O` [[^131I]HS-549]: in data set [2] (1 h), the “Percent injected dose per gram: Blood” value was determined as 5.90 ± 1.05 % ID/g, the “Percent injected dose per gram: Bone” value worked out at 0.94 ± 0.36 % ID/g, the “Percent injected dose per gram: Brain” value was found to be 0.26 ± 0.08 % ID/g and the “Percent injected dose per gram: Heart” value is 2.30 ± 0.63 % ID/g. In data set [2] (1 h), the “Percent injected dose per gram: Kidneys” value is listed as 106 ± 18.9 % ID/g, the “Percent injected dose per gram: Lg. Int.” value amounted to 0.52 ± 0.12 % ID/g, the “Percent injected dose per gram: Liver” value was 21.2± 4.14 % ID/g and the “Percent injected dose per gram: Lungs” value is recorded as 4.60 ± 1.09 % ID/g. Further, in data set [2] (1 h), the “Percent injected dose per gram: Muscle” value is listed as 0.86 ± 0.26 % ID/g, the “Percent injected dose per gram: PC-3 PIP” value is recorded as 78.1 ± 19.1 % ID/g, the “Percent injected dose per gram: PC-3 flu” value came out at 2.21 ± 0.53 % ID/g and the “Percent injected dose per gram: Sm. Int.” value is given as 1.98 ± 0.30 % ID/g. For the same molecule, in data set [2] (1 h), the “Percent injected dose per gram: Spleen” value was 6.76 ± 3.42 % ID/g, the “Percent injected dose per gram: Stomach” value was determined as 0.92 ± 0.20 % ID/g, the “Percent injected dose per gram: Thyroid” value turned out to be 1.17 ± 0.43 % ID/g and the Thyroid uptake was 0.30 ± 0.13 %ID. Moreover, in data set [2] (1 h), the “Tumor-to-blood ratio (PSMA+ PC3 PIP)” value is 13.3 ± 2.7 and the “Tumor-to-kidney ratio (PSMA+ PC3 PIP)” value was 0.74 ± 0.15. In data set [2] (1 h and 2 h, P < 0.05), the “Liver levels relative to co-administered [211At]HS-549” value is listed as 3–6 fold. In addition, in data set [2] (2 h), the “Percent injected dose per gram: Blood” value was determined as 2.92 ± 0.32 % ID/g, the “Percent injected dose per gram: Bone” value stood at 0.65 ± 0.25 % ID/g, the “Percent injected dose per gram: Brain” value is listed as 0.18 ± 0.02 % ID/g and the “Percent injected dose per gram: Heart” value was 1.14 ± 0.18 % ID/g. In data set [2] (2 h), the “Percent injected dose per gram: Kidneys” value came to 96.6 ± 39.1 % ID/g, the “Percent injected dose per gram: Lg. Int.” value was determined as 1.32 ± 0.25 % ID/g, the “Percent injected dose per gram: Liver” value was found to be 26.0 ± 3.09 % ID/g and the “Percent injected dose per gram: Lungs” value came to 2.73 ± 0.66 % ID/g. In addition, in data set [2] (2 h), the “Percent injected dose per gram: Muscle” value is given as 0.46 ± 0.12 % ID/g, the “Percent injected dose per gram: PC-3 PIP” value was 74.7 ± 13.1 % ID/g, the “Percent injected dose per gram: PC-3 flu” value turned out to be 1.51 ± 0.30 % ID/g and the “Percent injected dose per gram: Sm. Int.” value is recorded as 2.42 ± 0.40 % ID/g. In addition, in data set [2] (2 h), the “Percent injected dose per gram: Spleen” value stood at 2.71 ± 0.85 % ID/g, the “Percent injected dose per gram: Stomach” value was 0.47 ± 0.17 % ID/g, the “Percent injected dose per gram: Thyroid” value was 0.69 ± 0.29 % ID/g and the “Tumor-to-blood ratio (PSMA+ PC3 PIP)” value amounted to 26 ± 5.3. Further, the “Tumor-to-kidney ratio (PSMA+ PC3 PIP)” value in data set [2] (2 h) is recorded as 0.87 ± 0.30. Also, in data set [2] (21 h), the “Percent injected dose per gram: Blood” value worked out at 1.39 ± 0.35 % ID/g, the “Percent injected dose per gram: Bone” value is listed as 0.20 ± 0.05 % ID/g, the “Percent injected dose per gram: Brain” value was 0.08 ± 0.02 % ID/g and the “Percent injected dose per gram: Heart” value came to 0.41 ± 0.09 % ID/g. Further, in data set [2] (21 h), the “Percent injected dose per gram: Kidneys” value amounted to 3.13 ± 1.65 % ID/g, the “Percent injected dose per gram: Lg. Int.” value was found to be 0.63 ± 0.39 % ID/g, the “Percent injected dose per gram: Liver” value came out at 1.86 ± 0.51 % ID/g and the “Percent injected dose per gram: Lungs” value is 0.87 ± 0.27 % ID/g. In data set [2] (21 h), the “Percent injected dose per gram: Muscle” value came out at 0.16 ± 0.04 % ID/g, the “Percent injected dose per gram: PC-3 PIP” value is given as 22.6 ± 22.1 % ID/g, the “Percent injected dose per gram: PC-3 flu” value is reported as 0.44 ± 0.18 % ID/g and the “Percent injected dose per gram: Sm. Int.” value was 0.37 ± 0.06 % ID/g. In data set [2] (21 h), the “Percent injected dose per gram: Spleen” value worked out at 0.29 ± 0.12 % ID/g, the “Percent injected dose per gram: Stomach” value turned out to be 0.14 ± 0.04 % ID/g, the “Percent injected dose per gram: Thyroid” value is 0.36 ± 0.05 % ID/g and the Thyroid uptake worked out at 0.08 ± 0.01 %ID. Moreover, in data set [2] (21 h), the “Tumor-to-blood ratio (PSMA+ PC3 PIP)” value came out at 18 ± 19 and the “Tumor-to-kidney ratio (PSMA+ PC3 PIP)” value worked out at 6.26 ± 4.04.

For `O=C(O)CC[C@H](NC(=O)N[C@@H](CCCCNC(=O)c1ccc([211At])cc1)C(=O)O)C(=O)O` [[^211At]DCABzL, (((S)-1-carboxy-5-(4-[^211At]astinatobenzamido)pentyl)carbamoyl)-L-glutamic acid], in data set [3] (%ID/organ), the “Stomach activity level, range over time points” value is 3.8 – 8.2% and the “Thyroid radioactivity level, range over time points” value was 0.5–1.3%. Besides, the “Peak uptake in subcutaneous PC3 PSMA+ PIP xenografts” value in data set [3] is over 30 % ID/g.

In the case of `O=C(O)CC[C@H](NC(=O)N[C@@H](CCC(=O)NCCc1ccc([211At])cc1)C(=O)O)C(=O)O` [[^211At]HS-549], in data set [2] (1 h), the “Percent injected dose per gram: Blood” value was 5.5 ± 0.8 % ID/g and 5.53 ± 0.84 % ID/g; the “Percent injected dose per gram: Bone” value came to 1.49 ± 0.40 % ID/g; the “Percent injected dose per gram: Brain” value was 0.46 ± 0.09 % ID/g; the “Percent injected dose per gram: Heart” value was found to be 4.34 ± 0.96 % ID/g. In data set [2] (1 h), the “Percent injected dose per gram: Kidneys” value was found to be 46.7 ± 8.2 % ID/g, the “Percent injected dose per gram: Lg. Int.” value was determined as 1.16 ± 0.20 % ID/g, the “Percent injected dose per gram: Liver” value stood at 7.94 ± 2.15 % ID/g and the “Percent injected dose per gram: Lungs” value came out at 9.77 ± 1.75 % ID/g. In addition, in data set [2] (1 h), the “Percent injected dose per gram: Muscle” value is recorded as 1.11 ± 0.29 % ID/g, the “Percent injected dose per gram: PC-3 PIP” value worked out at 43.2 ± 9.8 % ID/g, the “Percent injected dose per gram: PC-3 flu” value amounted to 3.48 ± 0.53 % ID/g and the “Percent injected dose per gram: Sm. Int.” value came to 5.52 ± 1.57 % ID/g. In data set [2] (1 h), the “Percent injected dose per gram: Spleen” value is 8.79 ± 2.09 % ID/g, the “Percent injected dose per gram: Stomach” value amounted to 7.07 ± 2.24 % ID/g and the “Percent injected dose per gram: Thyroid” value turned out to be 3.24 ± 0.56 % ID/g. Moreover, in data set [2] (2 h), the “Percent injected dose per gram: Blood” value is 2.8 ± 0.4 % ID/g and 2.87 ± 0.40 % ID/g; the “Percent injected dose per gram: Brain” value came to 0.39 ± 0.06 % ID/g; the “Percent injected dose per gram: Heart” value is reported as 3.36 ± 0.59 % ID/g; the “Percent injected dose per gram: Kidneys” value amounted to 40.4 ± 15.5 % ID/g. For the same molecule, in data set [2] (2 h), the “Percent injected dose per gram: Lg. Int.” value was determined as 4.59 ± 0.81 % ID/g, the “Percent injected dose per gram: Liver” value is 4.65 ±1.28 % ID/g, the “Percent injected dose per gram: Lungs” value amounted to 8.24 ± 2.25 % ID/g and the “Percent injected dose per gram: Muscle” value is 0.76 ± 0.18 % ID/g. In addition, in data set [2] (2 h), the “Percent injected dose per gram: PC-3 PIP” value is listed as 42.0 ± 7.16 % ID/g, the “Percent injected dose per gram: PC-3 flu” value amounted to 2.82 ±0.60 % ID/g, the “Percent injected dose per gram: Sm. Int.” value was determined as 3.81 ± 1.24 % ID/g and the “Percent injected dose per gram: Spleen” value came out at 6.13 ± 1.59 % ID/g. Also, in data set [2] (2 h), the “Percent injected dose per gram: Stomach” value was 14.3 ± 3.2 % ID/g and the “Percent injected dose per gram: Thyroid” value is listed as 4.11 ± 2.00 % ID/g. Further, in data set [2] (21 h), the “Percent injected dose per gram: Blood” value is listed as 0.92 ± 0.15 % ID/g, the “Percent injected dose per gram: Bone” value is reported as 0.60 ± 0.17 % ID/g, the “Percent injected dose per gram: Brain” value stood at 0.17 ± 0.03 % ID/g and the “Percent injected dose per gram: Kidneys” value came to 2.60 ± 0.77 % ID/g. For the same molecule, in data set [2] (21 h), the “Percent injected dose per gram: Lg. Int.” value came out at 0.93 ± 0.41 % ID/g; the “Percent injected dose per gram: Liver” value is recorded as 0.89 ± 0.13 % ID/g; the “Percent injected dose per gram: Lungs” value was 4.3 ± 0.7 % ID/g and 4.26 ± 0.72 % ID/g; the “Percent injected dose per gram: Muscle” value is listed as 0.29 ± 0.09 % ID/g. In data set [2] (21 h), the “Percent injected dose per gram: PC-3 PIP” value was determined as 10.6 ± 9.91 % ID/g, the “Percent injected dose per gram: Sm. Int.” value came to 1.28 ± 0.30 % ID/g, the “Percent injected dose per gram: Spleen” value is recorded as 2.31 ± 0.67 % ID/g and the “Percent injected dose per gram: Stomach” value is on record as 12.6 ± 6.20 % ID/g. Further, the “Percent injected dose per gram: Thyroid” value in data set [2] (21 h) came out at 3.78 ± 0.63 % ID/g. For the same molecule, the “Stomach activity level, range over time points” value in data set [2] (%ID/organ) was 3.2 −8.7 %ID. The “Thyroid radioactivity level, range over time points” value in data set [2] (%ID/organ, all time points) was 0.8–0.9 %ID.

Consider `O=C([O-])CN1CCN(CC(=O)[O-])CCN(CC(=O)NCC2CCC(C(=O)N[C@@H](Cc3ccc4ccccc4c3)C(=O)NCCCC[C@H](NC(=O)N[C@@H](CCC(=O)O)C(=O)O)C(=O)O)CC2)CCN(CC(=O)[O-])CC1.[177Lu+3]` (some centres unmarked) [^177Lu-labeled PSMA-617], for which the “Patients with reductions in tumor volume” value in data set [4] is on record as “about 40%”.

The record behind these values is publication PMC7987787 (Nuclear medicine and biology, 2021).
